Shown are actives, neighbours in structure and some others; about 9.6% of the full set was active somewhere.
PMI act hi M6P – activators of human phosphomannose isomerase at near-saturating mannose 6-phosphate; P34949; coupled PMI enzyme assay, resazurin fluorescence, 20 min; hits give high values; 1 = untreated enzyme, 0 = substrate-free blank; activation factor at 20 µM; 190,000 compounds, 0.34% hits;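 active = activation factor of 2 or more at 20 µM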
Target sequence (P34949 whole entry, looked up): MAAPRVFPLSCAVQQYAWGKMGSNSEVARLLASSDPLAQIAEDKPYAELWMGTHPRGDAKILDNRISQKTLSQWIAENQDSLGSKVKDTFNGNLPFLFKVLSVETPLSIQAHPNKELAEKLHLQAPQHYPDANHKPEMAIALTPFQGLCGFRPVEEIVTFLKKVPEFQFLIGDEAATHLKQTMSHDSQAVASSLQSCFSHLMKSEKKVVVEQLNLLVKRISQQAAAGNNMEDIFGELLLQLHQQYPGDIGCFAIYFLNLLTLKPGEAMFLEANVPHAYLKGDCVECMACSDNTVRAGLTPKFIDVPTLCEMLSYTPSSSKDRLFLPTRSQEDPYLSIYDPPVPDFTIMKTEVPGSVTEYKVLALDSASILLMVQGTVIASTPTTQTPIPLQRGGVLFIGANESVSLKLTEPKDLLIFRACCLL
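Test system: human phosphomannose isomerase with PGI, G6PDH, diaphorase coupling enzymes; Amount: PMI at 15 ng/mL final; Reagent: Mannose-6-phosphate 1.0 mM (near-saturating) plus 0.22 mM NADP+; Timing: 20 min, room temperature; Technique: resorufin fluorescence at Ex 544/Em 590 nm; Dosing: 20 µM single dose.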
HCT116 PTEN-null – growth suppressors of cells with PTEN tumor suppressor deletion; viability, % at 10 µM; AID 827; 140,000 compounds, 1.2% hits; HCT116 PTEN-null viability, CellTiter-Glo, 60 h; hits give low values;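 active = viability at or below a set limit, 4 SD under the median of all tested compounds, cut at about 3.7% in these data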;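 also: PTEN knockout HCT116 line with beta catenin targeted HCT116 as companion control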
L major viab – reduces viability of Leishmania major promastigotes; resazurin fluorescence viability; 200,000 compounds, 9% hits; inhibition, % at 10 µM; in the data active = inhibition above about 50%;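 also: promastigotes grown with compound for 44 hours at 28 °C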
bCat KO growth – beta-catenin-lacking colon tumor cell growth suppression; viability, % at 10 µM; 140,000 compounds, 1.5% hits; AID 818; HCT116 beta-catenin knockout viability, CellTiter-Glo, 60 h; hits give low values;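 active = viability at or under a set limit, the compound median less 4 SD, cut at about 6% in these data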;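 also: 0% = Hyamine 1622 control at 20 µM and 100% = untreated cell control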
PMI activator – phosphomannose isomerase (human) activation; P34949; purified human PMI, coupled resazurin fluorescence, 20 min; hits give high values; 1 = vehicle control, 0 substrate-free wells; activation factor at 20 µM; 190,000 compounds, 0.005% hits; AID 1214;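 active = activation factor of 2 or more at 20 µM, relative to plate controls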
L major 1uM – L. major promastigote growth inhibition, 1 uM repeat. 1,100 compounds, 13% hits. shares compounds with L major viab. inhibition, % at 1 µM. resazurin fluorescence, 48 h. AID 1258;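 active = inhibition above about 50% in both repeat tests, limit read from the data; inconclusive = one repeat under the set limit, the other over it; inactive = both repeats under the set limit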
Starred values were filed as active, the others as inactive; u = inconclusive; x = no result shown.

SMILES | PMI act hi M6P | HCT116 PTEN-null | L major viab | bCat KO growth | PMI activator | others
CN(C)NC(=O)C12CCC(C)(C(=O)O1)C2(C)C (stereo not given) | 0.9 | x | 10 | x | 1
COC(=O)C1CCN(Cc2cn(-c3ccccc3)nc2-c2ccc3c(c2)OCO3)CC1 | 0.9 | x | 14 | x | 0.9
CCCCCCCCNC(=O)c1ccc(C)cc1 | 1 | x | -3 | x | 1
COc1ccc(-n2nc([N+](=O)[O-])c(=NCc3ccco3)n2O)cc1 | 0.9 | x | 15 | x | 1.1
COc1ccc(/C(O)=C2\C(=O)C(=O)N(c3cc(C)on3)C2c2cccc(OC)c2OC)cc1C (stereo not given) | 1.1 | 101 | -3 | 99 | 1.1
COCCCNc1oc(-c2ccccc2Cl)nc1C#N | 1 | x | 0 | x | 1.1
COc1c(/C=N/NC(N)=S)c(C)nn1-c1ccccc1 | 0.9 | 98 | 58* | 106 | 1 | L major 1uM=-6
CCOC(=O)C1=C(C)NC(=O)C1CC(=O)O (stereo not given) | 1.2 | 71 | -3 | 69 | 1.1
Cc1cccc(CSc2cccc3cccnc23)c1 | 1 | 2.8* | 100* | 4.9* | 1 | L major 1uM=-9
Cc1ccccc1-n1cnnc1SCC(=O)Nc1cccnc1Cl | 1.1 | x | -4 | x | 1.1
c1ccc2c(c1)CCOC2CNCCCN1CCCCC1 (stereo not given) | 1 | 82 | 56* | 80 | 1.3 | L major 1uM=-5
CC(C)(C)C(=O)[C@@H]1[C@@H]2C(=O)N(Cc3ccccc3)C(=O)[C@@H]2[C@H]2c3ccccc3C=CN12 | 1.6 | 91 | 68* | 89 | 1.4 | L major 1uM=-8
O=C(NCc1ccc(N2CCCC2=O)cc1)c1cn(CCc2ccccc2)nn1 | 1 | 92 | 56* | 97 | 0.9 | L major 1uM=19
CCN(CC)CCCNCC(=O)Nc1ccc2c(c1)CCC2 | 0.9 | x | 4 | x | 0.9
CN(C)CCOc1ccccc1Cc1ccccc1 | 1.2 | 82 | 100* | 91 | 1.1 | L major 1uM=89*
COc1ccc2c(c1)c1ncnc(N3CCN(Cc4ccc5c(c4)OCO5)CC3)c1n2C | 1.1 | 17 | 24 | 13 | 1
Cc1ccc(C)c(OCCCC(=O)Nc2ccc(N3CCOCC3)cc2)c1 | 0.9 | 65 | 0 | 71 | 0.9
Cc1cc(C)c2c(CC(=O)N(CCC#N)Cc3cccnc3)coc2c1 | 0.8 | 85 | 81* | 80 | 0.9 | L major 1uM=9
COc1ccc(C(=O)NCCc2nnc(SCC(=O)Nc3ccccc3F)n2C)cc1 | 0.9 | x | -5 | x | 0.9
Cc1cc(C)n(CC(O)CN2c3ccccc3Sc3ccccc32)n1 (stereo not given) | 1 | 66 | 27 | 88 | 1
Oc1ccc2[nH]ccc2c1 | 0.6 | 111 | 87* | 93 | 0.9 | L major 1uM=-10
COc1cccc(/C=N/NC(=O)COc2cccc3cccnc23)c1O | 1.2 | x | 30 | x | 1.1
Cc1ccc(N=C(NOCc2ccc(Cl)cc2Cl)c2nonc2N)c(C)c1 | 0.9 | 54 | 98* | 42 | 0.9 | L major 1uM=20
O=c1[nH]c(SCc2c(Cl)cccc2Cl)nc2ccccc12 | 1 | x | -5 | x | 1
O=C(COC(=O)[C@H](Cc1ccccc1)N1C(=O)c2ccccc2C1=O)Nc1ccc2c(c1)OCO2 | 0.9 | 92 | 99* | 106 | 0.9 | L major 1uM=-11
SMILES | PMI act hi M6P | HCT116 PTEN-null | L major viab | bCat KO growth | PMI activator | others
Cc1ccc(NC2(c3nnnn3-c3c(C)cccc3C)CCCCC2)cc1 | 0.9 | 66 | 97* | 67 | 0.8 | L major 1uM=-3
Cc1ccccc1Cn1nnc(C(=O)Nc2cccc(C)c2C)c1N | 0.9 | 76 | 95* | 78 | 0.9 | L major 1uM=-15
COc1ccc(C(=O)NNC(=O)c2cccc(F)c2)cc1 | 1 | x | -8 | x | 1.1
CN(C)S(=O)(=O)c1cccc(-n2sc3ccccc3c2=O)c1 | 0.2 | x | 55* | x | 0 | L major 1uM=-4
O=C(NCCc1ccccc1)N1CCCC(CNS(=O)(=O)Cc2ccccc2)C1 (stereo not given) | 1 | x | 0 | x | 1
CC(C)(C)n1nnnc1CN(Cc1cccnc1)Cc1ccccc1Cl | 1 | 85 | 75* | 90 | 0.9 | L major 1uM=3
COc1ccc(C2C3C(=O)N(Cc4ccccc4)C(=O)C3ON2c2ccccc2)c(OC)c1OC (stereo not given) | 0.8 | 63 | 74* | 72 | 0.8 | L major 1uM=-10
COc1ccc(-n2cc(-c3ccc(OC(F)F)cc3)[n+]3c2CCCCC3)cc1 | 1.1 | x | 99* | x | 1.1 | L major 1uM=-12
CN(CC(=O)NC(=O)NC(C)(C)C)CC(=O)Nc1ccccc1Cl | 1 | x | 4 | x | 1
CCCCOC(=O)CSC1=C(C#N)C(c2ccc3c(c2)OCO3)CC(=O)N1 (stereo not given) | 1 | 84 | 20 | 83 | 0.9
C=CCNCCOc1ccccc1-c1ccccc1 | 1 | 88 | 18 | 84 | 1.1
COc1cc2c(cc1OC)C(c1ccc(-c3ccccc3Cl)o1)=NCC2 | 1.1 | 17 | 68* | 16 | 1 | L major 1uM=3
O=C(/C=C/c1ccccc1)c1ccc(NC2=NCCCS2)cc1 | 1 | 10 | 100* | 9 | 1
CC1(C)CSC(=S)N1S(=O)(=O)c1ccccc1 | 0.9 | 95 | 8 | 105 | 0.9
CN1CCN(C(N)=NC(=O)c2ccccc2)CC1 | 0.9 | 99 | -8 | 96 | 1
COc1ccc(C[C@H]2CN3C(=NC[C@@H]3C)N2CCNC(=O)CCC2CCCCC2)cc1 | 1.1 | x | 1 | x | 1
CCCCCCCNC1=CC(=O)CC(c2ccccc2)C1 (stereo not given) | 1 | 15 | 99* | 7 | 0.9 | L major 1uM=-18
Cc1cccc(/C=N/Nc2cc(N3CCOCC3)nc(N3CCOCC3)n2)c1 | 0.3 | 13 | 87* | 19 | 0.2
O=C(CN1CCN(S(=O)(=O)c2ccc(Br)cc2)CC1)N/N=C/c1ccc(Br)s1 | 1.1 | x | 22 | x | 1.2
COc1ccc(NC(=O)c2cncc(Br)c2)cc1S(N)(=O)=O | 1 | x | -4 | x | 1
O=C(CCSCCc1ccccn1)Nc1ccc(Br)cc1F | 0.8 | 90 | 39 | 100 | 0.8
CC(=O)O[C@]1(C(C)=O)CC[C@H]2[C@@H]3C[C@H](C)C4=CC(=O)CC[C@]4(C)[C@H]3CC[C@@]21C | 0.9 | 74 | 76* | 72 | 0.9 | L major 1uM=-2
CSC(=S)NCc1cccnc1 | 1.1 | x | 81* | x | 1.1 | L major 1uM=8
CCCCSc1nnc([C@H](CC(C)C)NC(=O)OC(C)(C)C)o1 | 0.9 | 73 | 76* | 64 | 0.9 | L major 1uM=30
Cc1ccc2nc(N3CCN(C(=O)c4cccs4)CC3)c(C#N)cc2c1 | 0.9 | 71 | -4 | 73 | 1
